Results taken from ChEMBL document CHEMBL1125904, “Synthesis and anthelmintic activity of 3'-benzoylurea derivatives of 6-phenyl-2,3,5,6-tetrahydroimidazo[2,1-b]thiazole” (1991).

Columns and labels:
Type in all cases: functional
[1] = tested on: Heligmosomoides polygyrus; experiment: Anthelmintic activity ( in Vivo ) in mouse, as percentage reduction of Nematospiroides dubius at 125 PPM
How it was run: (§1)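 Mice infected by oral gavage with 35-40 N. dubius L3 larvae plus 5000 H. nana eggs each. From 24 h post-infection, groups of four fed compound ad lib in powdered lab chow (31-1000 ppm) for 18 days. Killed on day 19; N. dubius counted in duodenum under dissecting microscope. Percent reduction computed from mean worm counts, treated vs untreated control.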

Ovis aries [2] = experiment: Anthelmintic activity (in Vivo)in sheep as percentage reduction versus control (by administration of benzimidazole-susceptible L3 larvae of Trichostrongylus colubriformis intraruminally) at 5 mg/kg po
How it was run: (§2)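 Sheep on lucerne/oaten chaff were infected intraruminally on day 0 with benzimidazole-susceptible L3 larvae (H. contortus 6000, O. circumcincta 8000, T. colubriformis 8000). They were allocated on day-27 faecal egg counts and weight (n = 4-7). A single intraruminal dose in 0.5% Na CMC/0.9% saline was given on day 28, with an untreated control per assay. On day 35, adult worms in abomasum and small intestine were counted as % reduction vs control.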

Ovis aries [3] = experiment: Anthelmintic activity (in Vivo)in sheep as percentage reduction versus control (by administration of benzimidazole-susceptible L3 larvae of Ostertagia circumcincta intraruminally)at 15 mg/kg po; how it was run: as §2
[4] = tested on: Heligmosomoides polygyrus; experiment: Anthelmintic activity ( in Vivo ) in mouse, as percentage reduction of Nematospiroides dubius at 250 PPM; how it was run: as §1
Ovis aries [5] = experiment: Anthelmintic activity (in Vivo)in sheep as percentage reduction versus control (by administration of benzimidazole-susceptible L3 larvae of Haemonchus contortus intraruminally)at 5 mg/kg po; how it was run: as §2
Ovis aries [6] = experiment: Anthelmintic activity (in Vivo)in sheep as percentage reduction versus control (by administration of benzimidazole-susceptible L3 larvae of Ostertagia circumcincta intraruminally)at 5 mg/kg po; how it was run: as §2
Ovis aries [7] = experiment: Anthelmintic activity (in Vivo)in sheep as percentage reduction versus control (by administration of benzimidazole-susceptible L3 larvae of Trichostrongylus colubriformis intraruminally) at 10 mg/kg po; how it was run: as §2
Ovis aries [8] = experiment: Anthelmintic activity (in Vivo)in sheep as percentage reduction versus control (by administration of benzimidazole-susceptible L3 larvae of Ostertagia circumcincta intraruminally)at 10 mg/kg po; how it was run: as §2
Ovis aries [9] = experiment: Anthelmintic activity (in Vivo)in sheep as percentage reduction versus control (by administration of benzimidazole-susceptible L3 larvae of Haemonchus contortus intraruminally)at 15 mg/kg po; how it was run: as §2
[10] = tested on: Heligmosomoides polygyrus; experiment: Anthelmintic activity ( in Vivo ) in mouse, as percentage reduction of Nematospiroides dubius at 62 PPM; how it was run: as §1
Ovis aries [11] = experiment: Anthelmintic activity (in Vivo)in sheep as percentage reduction versus control (by administration of benzimidazole-susceptible L3 larvae of Haemonchus contortus intraruminally)at 10 mg/kg po; how it was run: as §2
Ovis aries [12] = experiment: Anthelmintic activity (in Vivo)in sheep as percentage reduction versus control (by administration of benzimidazole-susceptible L3 larvae of Trichostrongylus colubriformis intraruminally) at 15 mg/kg po; how it was run: as §2
[13] = tested on: Heligmosomoides polygyrus; experiment: Anthelmintic activity ( in Vivo ) in mouse, as percentage reduction of Nematospiroides dubius at 500 PPM; how it was run: as §1
Ovis aries [14] = experiment: Anthelmintic activity (in Vivo)in sheep as percentage reduction versus control (by administration of benzimidazole-susceptible L3 larvae of T colubriformis intraruminally) at 5 mg/kg po; how it was run: as §2
Ovis aries [15] = experiment: Anthelmintic activity (in Vivo)in sheep as percentage reduction versus control (by administration of benzimidazole-susceptible L3 larvae of T colubriformis intraruminally) at 10 mg/kg po; how it was run: as §2
Ovis aries [16] = experiment: Anthelmintic activity (in Vivo)in sheep as percentage reduction versus control (by administration of benzimidazole-susceptible L3 larvae of H contortus intraruminally)at 5 mg/kg po; how it was run: as §2
Ovis aries [17] = experiment: Anthelmintic activity (in Vivo)in sheep as percentage reduction versus control (by administration of benzimidazole-susceptible L3 larvae of H contortus intraruminally)at 10 mg/kg po; how it was run: as §2
Ovis aries [18] = experiment: Anthelmintic activity (in Vivo)in sheep as percentage reduction versus control (by administration of benzimidazole-susceptible L3 larvae of O circumcincta intraruminally)at 5 mg/kg po; how it was run: as §2
Ovis aries [19] = experiment: Anthelmintic activity (in Vivo)in sheep as percentage reduction versus control (by administration of benzimidazole-susceptible L3 larvae of O circumcincta intraruminally)at 10 mg/kg po; how it was run: as §2
[20] = tested on: Heligmosomoides polygyrus; experiment: Anthelmintic activity ( in Vivo ) in mouse, as percentage reduction of Nematospiroides dubius at 1000 PPM; how it was run: as §1
Ovis aries [21] = experiment: Anthelmintic activity (in Vivo)in sheep as percentage reduction versus control (by administration of benzimidazole-susceptible L3 larvae of Haemonchus contortus intraruminally)at 30 mg/kg po; how it was run: as §2
Ovis aries [22] = experiment: Anthelmintic activity (in Vivo)in sheep as percentage reduction versus control (by administration of benzimidazole-susceptible L3 larvae of Ostertagia circumcincta intraruminally)at 30 mg/kg po; how it was run: as §2
Ovis aries [23] = experiment: Anthelmintic activity (in Vivo) in sheep as percentage reduction versus control (by administration of […] L3 larvae of Ostertagia circumcincta intraruminally)at 30 mg/kg po (Benzimidazole, levamisole and morantel resistant strain)
How it was run: (§3)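 Sheep fed lucerne/oaten chaff were infected intraruminally with L3 larvae of a drug-resistant strain (benzimidazole-resistant; for O. circumcincta, benzimidazole-, levamisole- and morantel-resistant). They were grouped by faecal egg counts (n = 4-7) and dosed once intraruminally on day 28 in 0.5% Na CMC/saline. Adult worms were counted on day 35 as % reduction vs untreated control.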

Ovis aries [24] = experiment: Anthelmintic activity (in Vivo)in sheep as percentage reduction versus control (by administration of […] L3 larvae of Trichostrongylus colubriformis intraruminally) at 30 mg/kg po (Benzimidazole resistant strain); how it was run: as §3
Ovis aries [25] = experiment: Anthelmintic activity (in Vivo)in sheep as percentage reduction versus control (by administration of […] L3 larvae of Haemonchus contortus intraruminally)at 30 mg/kg po (Benzimidazole resistant strain); how it was run: as §3
Ovis aries [26] = experiment: Anthelmintic activity (in Vivo)in sheep as percentage reduction versus control (by administration of benzimidazole-susceptible L3 larvae of Trichostrongylus colubriformis intraruminally) at 30 mg/kg po; how it was run: as §2
[27] = tested on: Heligmosomoides polygyrus; experiment: Anthelmintic activity ( in Vivo ) in mouse, as percentage reduction of Nematospiroides dubius at 31 PPM; how it was run: as §1
Ovis aries [28] = experiment: Anthelmintic activity (in Vivo)in sheep as percentage reduction versus control (by administration of benzimidazole-susceptible L3 larvae of Haemonchus contortus intraruminally)at 16.4 mg/kg po; how it was run: as §2
Ovis aries [29] = experiment: Anthelmintic activity (in Vivo)in sheep as percentage reduction versus control (by administration of benzimidazole-susceptible L3 larvae of Haemonchus contortus intraruminally)at 10.9 mg/kg po; how it was run: as §2
Ovis aries [30] = experiment: Anthelmintic activity (in Vivo)in sheep as percentage reduction versus control (by administration of benzimidazole-susceptible L3 larvae of Ostertagia circumcincta intraruminally)at 16.4 mg/kg po; how it was run: as §2
Ovis aries [31] = experiment: Anthelmintic activity (in Vivo)in sheep as percentage reduction versus control (by administration of benzimidazole-susceptible L3 larvae of Trichostrongylus colubriformis intraruminally) at 16.4 mg/kg po; how it was run: as §2
Ovis aries [32] = experiment: Anthelmintic activity (in Vivo)in sheep as percentage reduction versus control (by administration of benzimidazole-susceptible L3 larvae of Trichostrongylus colubriformis intraruminally) at 10.9 mg/kg po; how it was run: as §2
Ovis aries [33] = experiment: Anthelmintic activity (in Vivo)in sheep as percentage reduction versus control (by administration of benzimidazole-susceptible L3 larvae of Ostertagia circumcincta intraruminally)at 10.9 mg/kg po; how it was run: as §2

SMILES | Reduction [1] [%] | Reduction [4] [%] | Reduction [10] [%] | Reduction [13] [%] | further results
O=C(NC(=O)c1c(F)cccc1F)Nc1cccc([C@H]2CN3CCSC3=N2)c1 | 26 | 100 | 0 | 100 | Reduction (Ovis aries [2]): 75%; Reduction (Ovis aries [3]): 74%; Reduction (Ovis aries [5]): 74%; Reduction (Ovis aries [6]): 56%; Reduction (Ovis aries [7]): 96%; Reduction (Ovis aries [8]): 64%; Reduction (Ovis aries [9]): 86%; Reduction (Ovis aries [11]): 90%; Reduction (Ovis aries [12]): 98%
O=C(NC(=O)c1ccc(C(F)(F)F)cc1)Nc1cccc([C@H]2CN3CCSC3=N2)c1 | 0 | 43 |  |  | Reduction (Ovis aries [14]): 15%; Reduction (Ovis aries [15]): 40%; Reduction (Ovis aries [16]): 27%; Reduction (Ovis aries [17]): 59%; Reduction (Ovis aries [18]): 33%; Reduction (Ovis aries [19]): 29%
CC(C)(C)c1ccc(C(=O)NC(=O)Nc2cccc(C3CN4CCSC4=N3)c2)cc1 (centres undefined) |  | 0 |  |  | 
O=C(NC(=O)c1ccc(C(=O)c2ccccc2)cc1)Nc1cccc(C2CN3CCSC3=N2)c1 (centres undefined) |  | 0 |  |  | Reduction [20]: 100%
O=C(NC(=O)c1ccc([N+](=O)[O-])cc1)Nc1cccc(C2CN3CCSC3=N2)c1 (centres undefined) |  |  |  |  | Reduction [20]: 0%
O=C(NC(=O)c1ccc(OC(F)(F)F)cc1)Nc1cccc(C2CN3CCSC3=N2)c1 (centres undefined) |  | 0 |  |  | 
O=C(NC(=O)c1ccc(F)cc1)Nc1cccc(C2CN3CCSC3=N2)c1 (centres undefined) |  | 0 |  | 43 | 
O=C(NC(=O)c1cccc([N+](=O)[O-])c1)Nc1cccc(C2CN3CCSC3=N2)c1 (centres undefined) |  | 0 |  |  | 
O=C(NC(=O)c1ccc(I)cc1)Nc1cccc(C2CN3CCSC3=N2)c1 (centres undefined) |  | 0 |  |  | 
COc1ccc(C(=O)NC(=O)Nc2cccc(C3CN4CCSC4=N3)c2)cc1 (centres undefined) |  |  |  |  | Reduction [20]: 0%
O=C(NC(=O)c1c(F)cccc1F)Nc1cccc(C2CN3CCSC3=N2)c1 (centres undefined) | 76 | 100 | 0 | 100 | Reduction (Ovis aries [21]): 98%; Reduction (Ovis aries [22]): 93%; Reduction (Ovis aries [3]): 75%; Reduction (Ovis aries [23]): 55%; Reduction (Ovis aries [24]): 92%; Reduction (Ovis aries [9]): 92%; Reduction (Ovis aries [25]): 100%; Reduction (Ovis aries [26]): 99%; Reduction (Ovis aries [12]): 100%
O=C(NC(=O)c1ccccc1Cl)Nc1cccc(C2CN3CCSC3=N2)c1 (centres undefined) | 56 | 100 | 0 |  | 
COc1ccccc1C(=O)NC(=O)Nc1cccc(C2CN3CCSC3=N2)c1 (centres undefined) |  | 0 |  |  | 
O=C(NC(=O)c1ccccc1[N+](=O)[O-])Nc1cccc(C2CN3CCSC3=N2)c1 (centres undefined) |  |  |  | 0 | 
O=C(NC(=O)c1ccc(C(F)(F)F)cc1)Nc1cccc(C2CN3CCSC3=N2)c1 (centres undefined) | 96 | 100 | 43 | 100 | Reduction [27]: 0%
O=C(NC(=O)c1ccccc1F)Nc1cccc(C2CN3CCSC3=N2)c1 (centres undefined) | 95 |  | 40 |  | Reduction [27]: 0%
O=C(NC(=O)c1c(Cl)cccc1Cl)Nc1cccc(C2CN3CCSC3=N2)c1 (centres undefined) |  |  |  | 0 | Reduction [20]: 56%
N#Cc1ccc(C(=O)NC(=O)Nc2cccc(C3CN4CCSC4=N3)c2)cc1 (centres undefined) |  | 0 |  |  | 
O=C(NC(=O)c1ccccc1)Nc1cccc(C2CN3CCSC3=N2)c1 (centres undefined) |  |  |  | 0 | Reduction [20]: 59%
O=C(NC(=O)c1cc(F)cc(F)c1)Nc1cccc(C2CN3CCSC3=N2)c1 (centres undefined) |  |  |  | 0 | 
O=C(NC(=O)c1ccc(Cl)cc1)Nc1cccc(C2CN3CCSC3=N2)c1 (centres undefined) |  |  |  | 0 | 
Cl.O=C(NC(=O)c1c(F)cccc1F)Nc1cccc(C2CN3CCSC3=N2)c1 (centres undefined) |  |  |  |  | Reduction (Ovis aries [28]): 78%; Reduction (Ovis aries [29]): 64%; Reduction (Ovis aries [30]): 82%; Reduction (Ovis aries [31]): 99%; Reduction (Ovis aries [32]): 93%; Reduction (Ovis aries [33]): 52%
c1ccc([C@H]2CN3CCSC3=N2)cc1 [LEVAMISOLE] |  |  | 100 | 100 | Reduction [27]: 60%
COC(=O)Nc1nc2cc([S+]([O-])c3ccccc3)ccc2[nH]1 (centres undefined) [OXFENDAZOLE] | 100 |  | 100 |  | Reduction [27]: 100%
c1ccc(C2CN3CCSC3=N2)cc1 (centres undefined) [TETRAMISOLE] | 100 |  | 0 | 100 | 
